The values below come from ChEMBL document CHEMBL1139351, “Synthesis and biological evaluation of vinca alkaloids and phomopsin hybrids” (J Med Chem, 2009).

Calls of active or inactive are those of the source. The calls are words filed in the database; no cut-off is given here.

For one experiment, the system named is KB. The experiment in a line: Cytotoxicity against human KB cells after 72 hrs. Format: functional, cell-based. The method in brief: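 KB human cells; growth followed for 72 h of drug exposure; IC50 taken as the concentration giving 50% growth inhibition.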
A short description of experiment [1]: Inhibition of tubulin polymerization assessed as ratio of IC50 for compound to IC50 for vinblastin by UV spectrophotometry. The method in brief: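 Microtubular protein purified from mammalian brain. Drug added from ethanol at several concentrations to free tubulin at 0 °C, then shifted to 37 °C. Assembly followed as OD at 350 nm for 1 min. Maximum assembly rate compared with a drug-free sample, giving IC50. Ratio taken against a vinblastine IC50 measured the same day on the same tubulin preparation.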

Experiment [2] is described as follows: Inhibition of tubulin polymerisation by UV spectrophotometry. The method in brief:
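Microtubular protein purified from mammalian brain. Drug in ethanol at several concentrations added to free tubulin at 0 °C, then shifted to 37 °C. Assembly followed as optical density at 350 nm for 1 min. Maximum assembly rate compared with a no-drug sample. IC50 derived from several concentrations and compared with vinblastine run the same day on the same tubulin preparation.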

Experiment [3] concerns the target Tubulin beta-5 chain (Homo sapiens) (UniProt P07437). The experiment in a line: Inhibition of beta tubulin nucleotide site assessed as inhibition of displacement of cold GDP by [alpha32P]GTP at 20 uM by rapid filtration technique. Details: scale not given: the % may be the effect or the level left.
Experiment [4] shares this target. The experiment in a line: Inhibition of beta tubulin nucleotide site assessed as inhibition of displacement of cold GDP by [alpha32P]GTP at 40 uM by rapid filtration technique.
Experiment [5] shares this target. The experiment in a line: Inhibition of beta tubulin nucleotide site assessed as displacement of cold GDP by [alpha32P]GTP at 100 uM by rapid filtration technique. Also on record: scale not given: the % may be the effect or the level left.
Experiment [6] shares this target. The experiment in a line: Inhibition of beta tubulin nucleotide site assessed as inhibition of displacement of cold GDP by [alpha32P]GTP by rapid filtration technique relative to phomopsin A.

Sequence of Tubulin beta-5 chain (Homo sapiens) (P07437 whole entry): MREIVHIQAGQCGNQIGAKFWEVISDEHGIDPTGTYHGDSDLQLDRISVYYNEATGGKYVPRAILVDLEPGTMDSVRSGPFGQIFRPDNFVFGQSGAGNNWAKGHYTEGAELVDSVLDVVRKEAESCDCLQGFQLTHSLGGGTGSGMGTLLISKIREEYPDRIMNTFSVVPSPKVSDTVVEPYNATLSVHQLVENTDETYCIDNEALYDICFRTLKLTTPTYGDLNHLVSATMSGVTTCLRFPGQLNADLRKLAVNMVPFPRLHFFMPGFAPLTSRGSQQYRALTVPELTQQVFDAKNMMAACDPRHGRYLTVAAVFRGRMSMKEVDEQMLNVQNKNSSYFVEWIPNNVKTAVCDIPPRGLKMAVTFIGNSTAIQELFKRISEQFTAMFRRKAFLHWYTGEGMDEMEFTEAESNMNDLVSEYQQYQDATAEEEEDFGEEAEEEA

The IC50 is the point on the concentration scale where inhibition reaches its midpoint. `CCC1=C[C@@H]2C[C@](C(=O)OC)(c3cc4c(cc3OC)N(C)[C@H]3[C@@](O)(C(=O)OC)[C@H](OC(C)=O)[C@]5(CC)C=CCN6CC[C@]43[C@@H]65)c3[nH]c4ccccc4c3CC[N+](CC(=O)N3CCC[C@H]3C(=O)N[C@H](C(=O)OCc3ccccc3)[C@@H](C)CC)(C1)C2`: the midpoint of inhibition with KB (Homo sapiens, KB, 72 h), the IC50, lay at 300 nM. In addition, the Ratio IC50 in experiment [1] was found to be 1.4.

In the case of `CCC1=C[C@@H]2CN(C1)Cc1c([nH]c3ccccc13)[C@@](C(=O)OC)(c1cc3c(cc1OC)N(C)[C@H]1[C@@](O)(C(=O)OC)[C@H](OC(C)=O)[C@]4(CC)C=CCN5CC[C@]31[C@@H]54)C2` (stereo in doubt; 4) [VINORELBINE], in the experiment on KB (kb), inhibition was half-maximal at 1 nM (IC50).

`CCC1=C[C@@H]2C[C@](C(=O)OC)(c3cc4c(cc3OC)N(C)[C@H]3[C@@](O)(C(=O)OC)[C@H](OC(C)=O)[C@]5(CC)C=CCN6CC[C@]43[C@@H]65)c3[nH]c4ccccc4c3C[N+](CC(=O)N3CCC[C@H]3C(=O)N[C@H](C(=O)N[C@@H](CC(=O)O)C(=O)O)[C@@H](C)CC)(C1)C2`: the IC50 in the experiment on KB (Homo sapiens, KB, 72 h) is 400 nM. For the same molecule, the Ratio IC50 in experiment [1] was determined as 19.4.

Regarding `CC[C@]1(O)C[C@@H]2CN(CCc3c([nH]c4ccccc34)[C@@](C(=O)OC)(c3cc4c(cc3OC)N(C)[C@H]3[C@@](O)(C(=O)OC)[C@H](OC(C)=O)[C@]5(CC)C=CCN6CC[C@]43[C@@H]65)C2)C1` [VINBLASTINE], the IC50 in the experiment on KB (Homo sapiens, KB, 72 h) was found to be 1 nM; in experiment [2], 2100 nM. Further, the Activity in experiment [3] was 25%. Besides, in experiment [1], the Ratio IC50 came out at 1.

`CCC1=C[C@@H]2C[C@](C(=O)OC)(c3cc4c(cc3OC)N(C)[C@H]3[C@@](O)(C(=O)OC)[C@H](OC(C)=O)[C@]5(CC)C=CCN6CC[C@]43[C@@H]65)c3[nH]c4ccccc4c3CC[N+](CC(=O)N3CCC[C@H]3C(=O)N[C@H](C(=O)N[C@@H](CC(=O)O)C(=O)O)[C@@H](C)CC)(C1)C2` displayed an IC50 with KB (Homo sapiens, KB, 72 h) of 100 nM. In experiment [1], the Ratio IC50 was found to be 2.

In the experiment on KB (Homo sapiens, KB, 72 h), `CCC1=C[C@@H]2C[C@](C(=O)OC)(c3cc4c(cc3OC)N(C)[C@H]3[C@@](O)(C(=O)OC)[C@H](OC(C)=O)[C@]5(CC)C=CCN6CC[C@]43[C@@H]65)c3[nH]c4ccccc4c3CC[N+](CC(=O)N3CCC[C@H]3C(=O)N[C@H](C(=O)O)[C@@H](C)CC)(C1)C2` came in with an IC50 of 700 nM. The Ratio IC50 in experiment [1] was found to be 1.7.

Turning to `CCC1=C[C@@H]2C[C@](C(=O)OC)(c3cc4c(cc3OC)N(C)[C@H]3[C@@](O)(C(=O)OC)[C@H](OC(C)=O)[C@]5(CC)C=CCN6CC[C@]43[C@@H]65)c3[nH]c4ccccc4c3C[N+](CC(=O)N3CCC[C@H]3C(=O)N[C@H](C(=O)OCc3ccccc3)[C@@H](C)CC)(C1)C2`, the IC50 with KB (Homo sapiens, KB, 72 h) was 50 nM. In addition, in experiment [1], the Ratio IC50 came to 9.4.

The molecule `CCC1=C[C@@H]2C[C@](C(=O)OC)(c3cc4c(cc3OC)N(C)[C@H]3[C@@](O)(C(=O)OC)[C@H](OC(C)=O)[C@]5(CC)C=CCN6CC[C@]43[C@@H]65)c3[nH]c4ccccc4c3C[N+](CC(=O)N3CCC[C@H]3C(=O)N[C@H](C(=O)O)[C@@H](C)CC)(C1)C2` displayed an IC50 with KB (Homo sapiens, KB, 72 h) of 90 nM. Besides, in experiment [1], the Ratio IC50 was 9.4.

For `CCC1=C[C@@H]2C[C@](C(=O)OC)(c3cc4c(cc3OC)N(C)[C@H]3[C@@](O)(C(=O)OC)[C@H](OC(C)=O)[C@]5(CC)C=CCN6CC[C@]43[C@@H]65)c3[nH]c4ccccc4c3C[N+](CC(=O)N3CCC[C@H]3C(=O)N[C@H](C(=O)N[C@@H](CC(=O)OCc3ccccc3)C(=O)OCc3ccccc3)[C@@H](C)CC)(C1)C2`, the IC50 in the experiment with KB (Homo sapiens, KB, 72 h) was determined as 1300 nM. In experiment [1], the Ratio IC50 was 1.8.

Regarding `CCC1=C[C@@H]2C[C@](C(=O)OC)(c3cc4c(cc3OC)N(C)[C@H]3[C@@](O)(C(=O)OC)[C@H](OC(C)=O)[C@]5(CC)C=CCN6CC[C@]43[C@@H]65)c3[nH]c4ccccc4c3C[N+](CC(=O)N3CCC[C@H]3C(=O)OC)(C1)C2`, the IC50 with KB (Homo sapiens, KB, 72 h) was determined as 100 nM. For the same molecule, the Ratio IC50 in experiment [1] amounted to 2.

Regarding `CCC1=C[C@@H]2CN(C1)Cc1c([nH]c3ccccc13)[C@@](C(=O)OC)(c1cc3c(cc1OC)N(C)[C@H]1[C@@](O)(C(=O)OC)[C@H](OC(C)=O)[C@]4(CC)C=CCN5CC[C@]31[C@@H]54)C2` (stereo in doubt; 3) [VINORELBINE], 40 nM corresponded to half-maximal inhibition with KB (kb) (IC50).

For `CCC1=C[C@@H]2C[C@](C(=O)OC)(c3cc4c(cc3OC)N(C)[C@H]3[C@@](O)(C(=O)OC)[C@H](OC(C)=O)[C@]5(CC)C=CCN6CC[C@]43[C@@H]65)c3[nH]c4ccccc4c3CC[N+](CC(=O)N3CCC[C@H]3C(=O)N[C@H](C(=O)N[C@@H](CC(=O)OCc3ccccc3)C(=O)OCc3ccccc3)[C@@H](C)CC)(C1)C2`, the result in experiment [4], in experiment [3] and in experiment [6] was inactive. Further, the Activity in experiment [5] is 55%. In addition, the IC50 in the experiment with KB (Homo sapiens, KB, 72 h) turned out to be 700 nM. Besides, the Ratio IC50 in experiment [1] was determined as 1.3.

On to `CCC1=C[C@@H]2C[C@](C(=O)OC)(c3cc4c(cc3OC)N(C)[C@H]3[C@@](O)(C(=O)OC)[C@H](OC(C)=O)[C@]5(CC)C=CCN6CC[C@]43[C@@H]65)c3[nH]c4ccccc4c3CC[N+](CC(=O)N3CCC[C@H]3C(=O)OC)(C1)C2`, for which half-maximal inhibition in the experiment with KB (Homo sapiens, KB, 72 h) (IC50) required 80 nM. Besides, the Ratio IC50 in experiment [1] was 0.9.

In experiment [2], `CC[C@H](C)[C@H](NC(=O)[C@@H]1CCCN1C(=O)[C@H]1NC(=O)[C@H](C(C)C)NC(=O)[C@@H](NC)[C@@H](O)c2cc(Cl)c(O)c(c2)O[C@]1(C)CC)C(=O)NC(CC(=O)O)C(=O)O` (mixture of isomers) yielded a half-inhibitory concentration (IC50) of 400 nM.

For `C=C(C)[C@@H]1NC(=O)[C@@H](NC)[C@@H](O)c2cc(Cl)c(O)c(c2)O[C@](C)(CC)[C@@H](C(=O)N2CC=C[C@H]2C(=O)N/C(C(=O)N/C(=C/C(=O)O)C(=O)O)=C(\C)CC)NC1=O` [PHOMOPSIN A], in experiment [2], the IC50 amounted to 560 nM. In experiment [3], the outcome was Active.
